Measurements from different studies.
Compare with care: the assays were run in different laboratories.
Target: NT-3 growth factor receptor (NTRK3, Homo sapiens, UniProt Q16288)

C#Cc1n[nH]c2c(-c3cn(C(C)c4ccccn4)c(=O)[nH]c3=O)cc(F)cc12 (centres unmarked) — inhibition (enzyme activity; inhibitor; 1 µM): 12.3%
Cn1cc(-c2cc(F)cc(N3CCn4c(cc5c4CCCC5)C3=O)c2CO)cc(Nc2ccc(N3CCN(C4COC4)CC3)cn2)c1=O — inhibition (enzyme activity; inhibitor; 0.1 µM): 15%
Cc1nn(C)cc1-c1nc2c(N3CCN(Cc4ccc(Cl)cc4)CC3)c(Cl)cnc2[nH]1 — remaining binding (binding; competition with immobilised ligand; 1 µM): 57%
N#CC1(c2ccccn2)CCN(Cc2cc(C(=O)O)c(=O)n3ccccc23)CC1 — remaining binding (cell-free assay; competition with immobilised ligand; 1 µM): 70%
Nc1ncc(-c2nc(N3CCOCC3)nc(N3CCOCC3)n2)c(C(F)F)n1 — remaining binding (cell-free assay; competition with immobilised ligand; 10 µM): 87%
Cn1cncc1[C@@](O)(COc1ccc(C#N)cc1-c1ccc(OC(F)(F)F)cc1)c1ccc(C#N)cc1 — remaining binding (cell-free assay; competition with immobilised ligand; 1 µM): 99%
COc1ncccc1-c1cnn2ccc(N3CCN(C(=O)OC(C)C)CC3)nc12 — remaining binding (binding; competition with immobilised ligand; 1 µM): 50%
O=c1[nH]c2ccccc2n1C1CCN(Cc2ccc(-c3[nH]c4cc5ncnc5cc4nc3-c3ccccc3)cc2)CC1 — remaining signal (cell-free assay; 0.5 µM): 116%
Cn1cc(-c2cccc(N3CCc4c(sc5c4CC(C)(C)C5)C3=O)c2CO)cc(Nc2ccncn2)c1=O — inhibition (enzyme activity; inhibitor; 1 µM): -8%
CC(C)(C)c1cc(C=C(C#N)C#N)cc(Br)c1O — remaining activity (enzyme activity; inhibitor; 0.5 µM): 104%
C#Cc1n[nH]c2c(-c3cn([C@@H](C)c4ccccc4)c(=O)[nH]c3=O)cc(F)cc12 — inhibition (enzyme activity; inhibitor; 0.1 µM): 11.4%
